Bioassay records from PubChem.
NALP1 inh: blocks the NALP1 inflammasome reconstituted in yeast. inhibition, % at 10 µM. hit rate 0.61% among 280,000. S. cerevisiae NALP1/ASC/caspase-1 growth, X-gal OD620, 72 h; in the data active = inhibition mostly above about 24%, no sharp cut-off; inactive = mostly below about 32%
L major viab: Leishmania major promastigote growth inhibition. AID 1063. inhibition, % at 10 µM. Leishmania major promastigotes, resazurin fluorescence viability. hit rate 9% among 200,000; in the data active = inhibition above about 50%;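 also: promastigotes grown with compound for 44 hours at 28 °C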
T cruzi inh: blocks replication of Trypanosoma cruzi; T. cruzi beta-gal in NIH3T3, luminescence, 90 h; inhibition, % (concentration not given with the values); hit rate 1.4% among 300,000; AID 1885;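 active = mean inhibition across valid replicates above about 55%, limit read from the data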;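 also: signal also drops with host cell toxicity which is not excluded here; 0% = plate median of DMSO wells and 100% = zero luminescence signal; higher percent means less beta-gal luminescence so fewer parasites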
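Incubation – ≥90 h infection period, 3 h prior cell attachment · System – NIH/3T3 fibroblasts plus reporter T. cruzi · Doses – compound pinned at 50 nL/well, DMSO · Read-out basis – percent inhibition of parasite-derived β-gal signal · Signal – luminescent β-galactosidase signal after 60 min lysis · Also added – 5000 T. cruzi trypomastigotes/well · Medium – Low-serum DMEM with 2% FBS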
PolyA inh: inhibitors of polyadenylation in S. cerevisiae | S. cerevisiae SKY197-pL101 polyadenylation reporter, beta-gal luminescence; efflux-impaired pdr1/pdr3 knockout yeast; score 100 = 6 SD above DMSO | activity score, % at 12 µM | hit rate 0.02% among 300,000 | AID 1875;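 active = lowest replicate activity score at least 50, where 100 means six control SD above control mean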;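 also: yeast exposed to compound for 9 h at 30 °C; higher score means more reporter readthrough which indicates perturbed polyadenylation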
Calb FLC: C. albicans growth modulation with fluconazole. C. albicans CaCi-2 + fluconazole, Alamar Blue growth, 48 h. hit rate 0.57% among 300,000. AID 1979. growth inhibition, % (no concentration beside the values);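 active = growth inhibition above about 58% in most replicates, limit read from the data, passing the limit was not always enough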;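 also: all wells also contain fluconazole at 8 µg/ml as a sub-toxic cotreatment; 0% = median of DMSO wells and 100% = median of geldanamycin control wells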
NLRP3 yeast inh: blocks the NALP3 inflammasome reconstituted in yeast; AID 2825; hit rate 0.39% among 330,000; inhibition, % at 10 µM; Yeast reconstituted NLRP3/ASC/caspase-1, beta-gal luminescence, 24 h;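 active = inhibition of 50% or more; inactive = inhibition below 50%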;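 also: plate controls were induced DMSO wells for no effect and uninduced yeast grown without galactose for full effect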
Starred values were filed as active, the others as inactive; u = inconclusive; x = not tested or not shown. The sample as a whole holds a higher share of hits than the screen did.

SMILES	NALP1 inh	L major viab	T cruzi inh	PolyA inh	Calb FLC	NLRP3 yeast inh
COc1ccc(C2C(C#N)=C(N)OC3=C2C(=O)CC(C)(C)C3)cc1Cn1cc([N+](=O)[O-])cn1 (stereo not given)	x	7.2	-5.5	4.0	-4.0	12.9
O=C(NCc1ccco1)C1CCCCC1	14.3	-6.1	-14.8	-21.1	5.0	14.3
CC(=O)Nc1ccc(N2CCCCC2)c(C(=O)Nc2cccc(C)c2)c1	11.6	81.5*	11.7	4.0	93.7*	-2.3
Cc1cccc(N2CCN(c3ccc(N4C(=O)CCCC4=O)cc3[N+](=O)[O-])CC2C)c1 (stereo not given)	29.6	50.4*	0.4	0.2	-0.5	18.8
CCC(=O)c1ccccc1OCCN1CCN(Cc2ccccc2)CC1	9.2	39.7	21.9	-0.6	-1.8	10.1
CC(C)COc1ccc2[nH]c3c(c2c1)CCCC3=O	8.7	-1.4	4.2	-3.6	22.9	4.2
O=C1CCC(=O)N1c1ccc(-c2nc3ccccc3s2)cc1	9.9	-11.2	-0.7	4.4	5.1	20.1
CNC(=S)N/N=C/C1=CCC2CC1C2(C)C (stereo not given)	21.4	97.4*	27.5	1.4	-32.8	-20.9
CN1CCN(C(CC(=O)Nc2cccc(O)c2)C(=O)O)CC1 (stereo not given)	7.6	-2.7	-2.3	28.1	-3.1	15.8
O=C(COC(=O)c1cnccn1)c1ccc2c(c1)CCCC2	24.5	-1.1	-4.5	4.4	6.9	-16.2
C[C@@H]1CC[C@@]23COC(=O)C2=CCC[C@@H]3[C@@]1(C)CC/C(=C/CO)CO	x	x	x	x	x	-52.0
CCn1c(/C=C/N(C)c2ccccc2)[n+](CC)c2ccc(Cl)cc21	26.8	100.2*	76.6*	-7.9	24.9	-6.2
CCOC(=O)c1ccccc1Oc1c(F)c(F)nc(NCCO)c1F	18.9	81.7*	-13.4	21.0	21.4	7.9
O=C(NCCN1CCCC1=O)C1CCC(=O)N(CCc2ccc(Cl)cc2)C1 (stereo not given)	32.5*	x	-20.6	-3.7	0.7	-10.0
COc1cc(C2CC(=O)Oc3c(C(CCN4CCOCC4)c4ccc(N(C)C)cc4)c(OC)cc(OC)c32)cc(OC)c1OC (stereo not given)	11.1	x	8.0	57.7*	0.4	16.9
Cc1[nH]nc2c1C(c1ccsc1)C(C#N)=C(N)O2 (stereo not given)	14.1	56.9*	-17.0	-12.1	-3.1	19.2
CCCN1C(=O)c2cccc3c(N4CCCCC4)ccc(c23)C1=O	25.7	73.2*	-4.8	-20.4	8.1	x
CC(C)c1[nH]nc2c1C(C1C=CCCC1)C(C#N)=C(N)O2 (stereo not given)	14.0	x	-15.2	-5.4	16.2	19.4
COc1ccc(-c2nc(-c3cccc(C)c3)nc(N3CCN(C)CC3)c2C#N)cc1	16.0	85.9*	15.5	2.3	-4.4	23.7
CN1C2C=C(N(CCc3c[nH]c4ccccc34)C(=O)c3ccc(Cl)cc3)CC1CC2 (stereo not given)	4.1	100.6*	-9.7	-10.5	-7.5	-2.5
O=C(CCc1ccccc1)NCCc1ccc(F)cc1	10.2	x	-3.4	-5.8	43.2	38.1
Cc1cccc(CN2CCN(C(c3ccccc3)c3ccc(Cl)cc3)CC2)c1 (stereo not given)	35.4	63.2*	17.6	-11.6	x	17.6
C1CN(CC23CC4CC(CC(C4)C2)C3)CCO1	37.5	80.7*	-7.1	-17.7	-12.1	12.2
Cc1ccc(C)c(NC(=O)C(=O)NCc2ccccn2)c1	28.5	64.3*	-13.8	1.0	u	26.5
Cc1ccc(S(=O)(=O)NNC(=O)c2ccc(NC(=O)C3CC3)cc2)cc1	14.1	x	x	x	111.4*	11.5
SMILES	NALP1 inh	L major viab	T cruzi inh	PolyA inh	Calb FLC	NLRP3 yeast inh
O=C(Nc1cccc(O)c1)c1ccc(NC(=O)c2cccs2)cc1	9.8	x	5.3	8.9	0.3	-9.1
C(#CCN1CCC(Cc2ccccc2)CC1)COCCOCc1ccccc1	x	5.0	6.8	0.5	0.9	19.3
COc1ccc(C2C(C#N)=C(N)OC3=C2C(=O)CCC3)cc1Cn1cc([N+](=O)[O-])cn1 (stereo not given)	x	2.0	-2.5	7.8	4.5	1.9
Cc1cccc(NC(=O)c2ccc([N+](=O)[O-])s2)n1	19.9	x	64.7*	-49.5	-1.2	6.9
COc1cccc(C2CC(c3cccc(NS(C)(=O)=O)c3)=NN2C(=O)c2ccccc2)c1OC (stereo not given)	22.8	2.7	3.5	2.6	-3.6	4.1
CCCNS(=O)(=O)c1cccc(C(=O)NC2CCCc3ccccc32)c1 (stereo not given)	8.5	-0.2	-4.9	-8.3	-6.6	6.1
O=C(c1ccccc1)c1ccc(OCC(O)CN2CCN(Cc3ccccc3)CC2)cc1 (stereo not given)	28.6	95.9*	48.1	-8.5	-9.8	14.2
CC(C#Cc1ccc2c(c1)COc1c3ccccc3nn1-2)OC(C)(C)C (stereo not given)	x	x	3.4	u	2.0	29.0
N=c1n(CCN2CCCC2)c2ccccc2n1CC(O)c1ccc(Cl)c(Cl)c1 (stereo not given)	2.8	100.3*	50.8	12.6	-26.0	3.8
O=C(CCc1nc2ccccc2c(=O)[nH]1)OCc1ccc(-c2ccccc2)cc1	26.0	93.3*	17.7	-2.5	-23.3	6.4
O=C(c1ccccc1)C1Oc2ccccc2C2CC(c3cccs3)=NN12 (stereo not given)	0.9	64.7*	8.8	-28.5	1.2	36.5
CN(C)S(=O)(=O)NCC1CCCN(Cc2ccc(-c3ccccc3)cc2)C1 (stereo not given)	20.4	x	48.7	-20.2	-1.3	12.0
Cc1cc(C(=O)NCCC(c2ccccc2)c2ccccc2)c(C)o1	40.4*	37.9	29.8	-8.9	4.9	22.8
CCOc1ccc(NC(=O)c2ccc(N3CC4CC(C3)c3cccc(=O)n3C4)c(N)c2)cc1 (stereo not given)	7.4	x	16.8	-2.9	5.4	16.8
c1ccc2c(c1)OCCOCCOCCOCCOCCOc1ccccc1OCCOCCOCCO2	25.6	100.4*	43.7	-0.5	0.6	1.0
CCOC(=O)c1cccc(NC(=O)C2(S(=O)(=O)c3ccc(C)cc3)CC2)c1	20.2	0.2	-4.5	10.3	18.0	31.4
COc1ccc(-c2[nH]n(-c3ccc([N+](=O)[O-])cc3)c(=O)c2C=NCCN2CCNCC2)cc1	5.4	33.7	0.5	-1.3	6.5	24.8
Brc1cccc(-c2nnc3n2CCCCC3)c1	0.5	-2.5	-18.3	-7.0	-3.8	8.0
CCOC(=O)C1CCCN(C(=O)Cn2ncc3c([nH]c4ccccc43)c2=O)C1 (stereo not given)	-0.8	x	10.2	-3.8	-0.5	5.3
Cc1ccc(S(=O)(=O)N2CCOCC2)cc1C(=O)OCC(=O)N1CCCC1=O	x	x	x	x	x	5.1
CN(C)CCCn1c(SCC(=O)N2CC(=O)Nc3ccccc32)nc2ccccc2c1=O	15.8	7.4	24.9	5.1	2.9	5.2
CCC(=O)N1CCN(c2ccc(Cl)cc2NC(=O)Cc2ccc(Cl)cc2)CC1	-1.8	31.2	22.6	5.3	32.6	-0.5
O=[N+]([O-])c1c(Nc2ccc(O)cc2)cc(Cl)c2nonc12	8.2	x	64.1*	-22.1	86.6*	25.0
CCN(CC)c1ccc(/C=N/NC(=O)c2ccoc2C)c(O)c1	6.6	x	57.3*	20.7	-1.8	11.6
Cc1c(C(=O)N2CCN(c3ccccc3)CC2)oc2c(F)cccc12	-11.3	x	29.2	2.6	13.8	4.6
